# Experimental data taken from the M2OR odorant receptor database.
# Numbering of substitutions follows the chain as printed.
# Legend:
# Conditions in all cases: stereoisomer not certain
# A0A140T8K0 = tested on: T1, A0A140T8K0
# T1 sequence (whole entry): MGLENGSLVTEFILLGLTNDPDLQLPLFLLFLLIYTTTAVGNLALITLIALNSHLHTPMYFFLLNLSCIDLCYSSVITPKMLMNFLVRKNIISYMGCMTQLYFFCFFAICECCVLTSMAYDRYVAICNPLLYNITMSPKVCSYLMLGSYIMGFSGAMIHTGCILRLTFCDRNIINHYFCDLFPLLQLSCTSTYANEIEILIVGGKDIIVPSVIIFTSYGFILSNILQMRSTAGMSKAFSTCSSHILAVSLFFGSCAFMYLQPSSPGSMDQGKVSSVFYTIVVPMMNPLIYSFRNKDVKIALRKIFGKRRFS
# In short: (§1)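 Whether a receptor–molecule pair is responsive (active) rests on the original authors' judgment that its measured signal was statistically different from baseline. Pairs without that judgment are non-responsive (inactive). Sources used varied assay methods, commonly transient luciferase assays in mammalian cell lines.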
# A0A140T8K4 = tested on: T2, A0A140T8K4
# T2 sequence (whole entry): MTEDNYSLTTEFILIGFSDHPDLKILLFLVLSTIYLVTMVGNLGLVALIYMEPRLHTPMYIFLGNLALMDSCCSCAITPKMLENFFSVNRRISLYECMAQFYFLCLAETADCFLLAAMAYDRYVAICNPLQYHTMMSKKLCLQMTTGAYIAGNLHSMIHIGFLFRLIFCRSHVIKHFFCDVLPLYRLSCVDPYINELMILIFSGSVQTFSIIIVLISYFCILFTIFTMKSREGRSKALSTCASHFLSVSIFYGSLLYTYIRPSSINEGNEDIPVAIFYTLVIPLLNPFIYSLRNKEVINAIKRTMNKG
# In short: as §1
# A0A2J8MY22 = tested on: T3, A0A2J8MY22
# T3 sequence (whole entry): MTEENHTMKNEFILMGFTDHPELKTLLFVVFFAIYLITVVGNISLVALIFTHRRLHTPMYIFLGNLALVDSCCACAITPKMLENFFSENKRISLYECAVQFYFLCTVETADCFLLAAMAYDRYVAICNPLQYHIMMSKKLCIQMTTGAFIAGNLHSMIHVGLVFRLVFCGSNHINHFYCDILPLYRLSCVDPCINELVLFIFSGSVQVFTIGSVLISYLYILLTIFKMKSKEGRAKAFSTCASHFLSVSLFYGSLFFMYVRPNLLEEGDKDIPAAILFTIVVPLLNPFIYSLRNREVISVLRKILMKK
# In short: as §1
# A0A2R8ZIW4 = tested on: T4, A0A2R8ZIW4
# T4 sequence (whole entry): T3 sequence (whole entry) with V39I, I280V
# In short: as §1
# A0A3Q7SVK8 = tested on: T5, A0A3Q7SVK8
# T5 sequence (whole entry): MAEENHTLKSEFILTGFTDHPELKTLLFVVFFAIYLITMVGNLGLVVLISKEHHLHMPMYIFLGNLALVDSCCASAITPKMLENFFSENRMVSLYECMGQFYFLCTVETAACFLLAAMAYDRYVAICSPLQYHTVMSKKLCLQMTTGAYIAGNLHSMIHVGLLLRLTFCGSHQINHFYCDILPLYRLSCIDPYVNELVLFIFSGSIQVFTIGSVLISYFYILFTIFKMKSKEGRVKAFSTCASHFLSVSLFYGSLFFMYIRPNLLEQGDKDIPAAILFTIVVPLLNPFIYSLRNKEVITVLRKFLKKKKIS
# In short: as §1
# A0A6P3DZI2 = tested on: T6, A0A6P3DZI2
# T6 sequence (whole entry): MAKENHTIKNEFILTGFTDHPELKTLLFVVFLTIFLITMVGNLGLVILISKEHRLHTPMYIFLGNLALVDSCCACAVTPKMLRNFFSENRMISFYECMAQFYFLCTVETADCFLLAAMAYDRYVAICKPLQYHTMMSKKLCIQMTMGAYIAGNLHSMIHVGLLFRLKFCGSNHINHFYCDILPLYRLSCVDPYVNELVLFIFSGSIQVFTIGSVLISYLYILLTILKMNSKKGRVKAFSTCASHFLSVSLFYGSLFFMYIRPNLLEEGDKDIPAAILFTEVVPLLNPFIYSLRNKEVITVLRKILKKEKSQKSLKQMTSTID
# In short: as §1
# A0A6P6H1F7 = tested on: T7, A0A6P6H1F7
# T7 sequence (whole entry): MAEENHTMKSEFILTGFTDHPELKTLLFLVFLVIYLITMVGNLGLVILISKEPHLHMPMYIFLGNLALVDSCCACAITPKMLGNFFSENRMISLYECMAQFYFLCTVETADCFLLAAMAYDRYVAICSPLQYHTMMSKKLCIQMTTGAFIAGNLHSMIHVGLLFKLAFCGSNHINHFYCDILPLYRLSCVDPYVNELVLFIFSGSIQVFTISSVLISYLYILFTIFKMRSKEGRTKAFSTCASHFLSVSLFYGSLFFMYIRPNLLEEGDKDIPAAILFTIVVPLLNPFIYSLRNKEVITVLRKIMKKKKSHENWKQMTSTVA
# In short: as §1
# A0A1L1SVG7 = tested on: T8, A0A1L1SVG7
# T8 sequence (whole entry): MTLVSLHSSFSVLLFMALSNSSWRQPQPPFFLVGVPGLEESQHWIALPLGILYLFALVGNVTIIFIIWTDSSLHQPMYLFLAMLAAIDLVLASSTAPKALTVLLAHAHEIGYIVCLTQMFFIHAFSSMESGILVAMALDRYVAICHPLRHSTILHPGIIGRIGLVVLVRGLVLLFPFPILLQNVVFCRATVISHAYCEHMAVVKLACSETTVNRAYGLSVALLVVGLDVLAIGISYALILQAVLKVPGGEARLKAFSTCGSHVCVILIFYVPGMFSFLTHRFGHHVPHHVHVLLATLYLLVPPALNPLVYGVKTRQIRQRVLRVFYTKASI
# In short: as §1
# A0A2J8KNW9 = tested on: A0A2J8KNW9
# In short: as §1
# A0A2R8ZMP6 = tested on: A0A2R8ZMP6
# In short: as §1
# 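Note: active if original authors judged signal statistically different from baseline.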
smiles,measurement,setting,value
CCc1ncc(C)nc1CC,odorant receptor agonist call,A0A140T8K0,inactive
same,odorant receptor agonist call,A0A140T8K4,inactive
same,odorant receptor agonist call,A0A2J8MY22,active
same,odorant receptor agonist call,A0A2R8ZIW4,active
same,odorant receptor agonist call,A0A3Q7SVK8,active
same,odorant receptor agonist call,A0A6P3DZI2,active
same,odorant receptor agonist call,A0A6P6H1F7,active
CCc1cnc(C)c(C)n1,odorant receptor agonist call,A0A140T8K4,active
same,odorant receptor agonist call,A0A2J8MY22,active
same,odorant receptor agonist call,A0A2R8ZIW4,inactive
same,odorant receptor agonist call,A0A3Q7SVK8,inactive
same,odorant receptor agonist call,A0A6P3DZI2,inactive
same,odorant receptor agonist call,A0A6P6H1F7,inactive
CCc1nccnc1CC,odorant receptor agonist call,A0A140T8K0,inactive
same,odorant receptor agonist call,A0A140T8K4,inactive
same,odorant receptor agonist call,A0A2J8MY22,active
same,odorant receptor agonist call,A0A2R8ZIW4,active
same,odorant receptor agonist call,A0A3Q7SVK8,active
same,odorant receptor agonist call,A0A6P3DZI2,inactive
same,odorant receptor agonist call,A0A6P6H1F7,active
COc1nccnc1C(C)C,odorant receptor agonist call,A0A140T8K0,inactive
same,odorant receptor agonist call,A0A140T8K4,inactive
same,odorant receptor agonist call,A0A2J8MY22,active
same,odorant receptor agonist call,A0A2R8ZIW4,active
same,odorant receptor agonist call,A0A3Q7SVK8,active
same,odorant receptor agonist call,A0A6P3DZI2,inactive
same,odorant receptor agonist call,A0A6P6H1F7,active
CCCCC(=O)O,odorant receptor agonist call,A0A140T8K0,inactive
same,odorant receptor agonist call,A0A140T8K4,inactive
same,odorant receptor agonist call,A0A1L1SVG7,inactive
CCC(C)c1nccnc1OC (stereo not given),odorant receptor agonist call,A0A140T8K0,inactive
same,odorant receptor agonist call,A0A140T8K4,inactive
same,odorant receptor agonist call,A0A2J8MY22,active
same,odorant receptor agonist call,A0A2R8ZIW4,active
same,odorant receptor agonist call,A0A3Q7SVK8,active
same,odorant receptor agonist call,A0A6P3DZI2,inactive
same,odorant receptor agonist call,A0A6P6H1F7,active
COC1=C(C)OC(C)C1=O (stereo not given),odorant receptor agonist call,A0A140T8K4,inactive
same,odorant receptor agonist call,A0A2J8MY22,active
same,odorant receptor agonist call,A0A2R8ZIW4,inactive
same,odorant receptor agonist call,A0A3Q7SVK8,inactive
same,odorant receptor agonist call,A0A6P3DZI2,inactive
same,odorant receptor agonist call,A0A6P6H1F7,inactive
Cc1cncc(C)n1,odorant receptor agonist call,A0A140T8K4,inactive
same,odorant receptor agonist call,A0A2J8MY22,active
same,odorant receptor agonist call,A0A2R8ZIW4,active
same,odorant receptor agonist call,A0A3Q7SVK8,active
same,odorant receptor agonist call,A0A6P3DZI2,active
same,odorant receptor agonist call,A0A6P6H1F7,active
CC(=O)c1nccnc1C,odorant receptor agonist call,A0A140T8K4,inactive
same,odorant receptor agonist call,A0A2J8MY22,active
same,odorant receptor agonist call,A0A2R8ZIW4,active
same,odorant receptor agonist call,A0A3Q7SVK8,active
same,odorant receptor agonist call,A0A6P3DZI2,inactive
same,odorant receptor agonist call,A0A6P6H1F7,active
CCC(C(=O)O)c1ccccc1 (stereo not given),odorant receptor agonist call,A0A140T8K4,inactive
same,odorant receptor agonist call,A0A1L1SVG7,inactive
C=C(C)C1CCC(C)C(=O)C1 (stereo not given),odorant receptor agonist call,A0A140T8K0,inactive
same,odorant receptor agonist call,A0A140T8K4,active
same,odorant receptor agonist call,A0A1L1SVG7,inactive
CCCCCCCC(=O)[O-].[H+],odorant receptor agonist call,A0A140T8K4,inactive
same,odorant receptor agonist call,A0A1L1SVG7,inactive
CCCCCC1=C(C)CCC1=O,odorant receptor agonist call,A0A140T8K0,inactive
same,odorant receptor agonist call,A0A140T8K4,inactive
same,odorant receptor agonist call,A0A1L1SVG7,inactive
Cc1cnccn1,odorant receptor agonist call,A0A140T8K4,inactive
same,odorant receptor agonist call,A0A2J8MY22,active
same,odorant receptor agonist call,A0A2R8ZIW4,active
same,odorant receptor agonist call,A0A3Q7SVK8,active
same,odorant receptor agonist call,A0A6P3DZI2,inactive
same,odorant receptor agonist call,A0A6P6H1F7,active
O=C(c1ccccc1)c1ccccc1,odorant receptor agonist call,A0A140T8K0,inactive
same,odorant receptor agonist call,A0A140T8K4,inactive
same,odorant receptor agonist call,A0A1L1SVG7,inactive
Cc1nccnc1C,odorant receptor agonist call,A0A140T8K4,inactive
same,odorant receptor agonist call,A0A2J8MY22,active
same,odorant receptor agonist call,A0A2R8ZIW4,active
same,odorant receptor agonist call,A0A3Q7SVK8,active
same,odorant receptor agonist call,A0A6P3DZI2,inactive
same,odorant receptor agonist call,A0A6P6H1F7,active
COc1cnccn1,odorant receptor agonist call,A0A140T8K0,inactive
same,odorant receptor agonist call,A0A140T8K4,inactive
same,odorant receptor agonist call,A0A2J8MY22,active
same,odorant receptor agonist call,A0A2R8ZIW4,active
same,odorant receptor agonist call,A0A3Q7SVK8,active
same,odorant receptor agonist call,A0A6P3DZI2,inactive
same,odorant receptor agonist call,A0A6P6H1F7,active
CCCCCCCCCC(=O)[O-].[H+],odorant receptor agonist call,A0A140T8K0,inactive
same,odorant receptor agonist call,A0A140T8K4,inactive
same,odorant receptor agonist call,A0A1L1SVG7,active
COc1nccnc1CC(C)C,odorant receptor agonist call,A0A140T8K4,inactive
same,odorant receptor agonist call,A0A2J8MY22,active
same,odorant receptor agonist call,A0A2R8ZIW4,active
same,odorant receptor agonist call,A0A3Q7SVK8,active
same,odorant receptor agonist call,A0A6P3DZI2,inactive
same,odorant receptor agonist call,A0A6P6H1F7,active
CCc1nccnc1C,odorant receptor agonist call,A0A140T8K4,inactive
same,odorant receptor agonist call,A0A2J8MY22,active
same,odorant receptor agonist call,A0A2R8ZIW4,active
same,odorant receptor agonist call,A0A3Q7SVK8,active
same,odorant receptor agonist call,A0A6P3DZI2,inactive
same,odorant receptor agonist call,A0A6P6H1F7,active
CCCCOC(=O)C(C)OC(=O)CCC (stereo not given),odorant receptor agonist call,A0A140T8K4,inactive
same,odorant receptor agonist call,A0A1L1SVG7,inactive
Cc1cnc(C)cn1,odorant receptor agonist call,A0A140T8K4,inactive
same,odorant receptor agonist call,A0A2J8MY22,active
same,odorant receptor agonist call,A0A2R8ZIW4,active
same,odorant receptor agonist call,A0A3Q7SVK8,active
same,odorant receptor agonist call,A0A6P3DZI2,inactive
same,odorant receptor agonist call,A0A6P6H1F7,active
CCCCCCCCCCO,odorant receptor agonist call,A0A140T8K0,inactive
same,odorant receptor agonist call,A0A140T8K4,inactive
same,odorant receptor agonist call,A0A1L1SVG7,inactive
CCCCCCC(=O)[O-].[H+],odorant receptor agonist call,A0A140T8K4,inactive
same,odorant receptor agonist call,A0A1L1SVG7,inactive
CCC(S)C(C)CO (stereo not given),odorant receptor agonist call,A0A2J8KNW9,inactive
same,odorant receptor agonist call,A0A2R8ZMP6,inactive
Cc1cnc(C)c(C)n1,odorant receptor agonist call,A0A140T8K4,inactive
same,odorant receptor agonist call,A0A2J8MY22,active
same,odorant receptor agonist call,A0A2R8ZIW4,active
same,odorant receptor agonist call,A0A3Q7SVK8,active
same,odorant receptor agonist call,A0A6P3DZI2,active
same,odorant receptor agonist call,A0A6P6H1F7,active
CCc1nccnc1OC,odorant receptor agonist call,A0A140T8K4,inactive
same,odorant receptor agonist call,A0A2J8MY22,active
same,odorant receptor agonist call,A0A2R8ZIW4,active
same,odorant receptor agonist call,A0A3Q7SVK8,active
same,odorant receptor agonist call,A0A6P3DZI2,inactive
same,odorant receptor agonist call,A0A6P6H1F7,active
CC1CCc2nccnc21 (stereo not given),odorant receptor agonist call,A0A140T8K4,inactive
same,odorant receptor agonist call,A0A2J8MY22,active
same,odorant receptor agonist call,A0A2R8ZIW4,active
same,odorant receptor agonist call,A0A3Q7SVK8,active
same,odorant receptor agonist call,A0A6P3DZI2,inactive
same,odorant receptor agonist call,A0A6P6H1F7,active
